According to ChEMBL document CHEMBL1124586, “Carbohydrate biguanides as potential hypoglycemic agents” (1989):

Key:
Assay type in all cases: functional
Rattus norvegicus [1] = assay: Rise in the blood glucose level after 30 min following 100 mg/kg oral dose in fasted nondiabetic rats
Outline: (§1)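 Rats fasted 18 h, dosed orally (0.5% w/v methylcellulose suspension or aqueous solution; controls got the same vehicle) 60 min before an oral glucose load of 1.0 g/kg. Tail-vein blood was taken just before (0 min) and 30 min after glucose. Whole blood was deproteinized with Ba(OH)2/ZnSO4 and glucose read by glucose oxidase. Values are mean ± SEM, n rats per group.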

Rattus norvegicus [2] = assay: Percent inhibition of glucose rise, following 100 mg/kg oral dose in fasted nondiabetic rats
Outline: (§2)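 Rats fasted 18 h were dosed orally around 9 a.m. with drug or vehicle (0.5% w/v methylcellulose suspension or aqueous solution), dosed on salt-free basis by mean group body weight, 60 min before oral glucose 1.0 g/kg. Tail-vein blood at 0 and 30 min, glucose oxidase on deproteinized whole blood. Rise corrected for no-glucose vehicle rats; %inhibition = 100(ΔGV−ΔGD)/ΔGV; mean ± SEM.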

Rattus norvegicus [3] = assay: Rise in the glucose level 100 mg/kg oral dose in fasted nondiabetic rats
Outline: (§3)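 Fasted rats (18 h) were given oral drug or vehicle 60 min before 1.0 g/kg oral glucose, with glucose-oxidase readings on tail blood at 0 and 30 min. The change from 0 min was corrected by subtracting the change in vehicle rats given no glucose. Groups were compared with vehicle by ANOVA/Dunnett (p ≤ 0.05). % inhibition = 100(ΔGV − ΔGD)/ΔGV.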

Rattus norvegicus [4] = assay: Rise in the blood glucose level after 0 min following 100 mg/kg oral dose in fasted nondiabetic rats; outline: as §1
Rattus norvegicus [5] = assay: Rise in the blood glucose level after 30 min following 200 mg/kg oral dose in fasted nondiabetic rats; outline: as §1
Rattus norvegicus [6] = assay: Rise in the blood glucose level at 200 mg/kg oral dose in fasted nondiabetic rats; outline: as §3
Rattus norvegicus [7] = assay: Rise in the blood glucose level after 0 min following 200 mg/kg oral dose in fasted nondiabetic rats; outline: as §1
Rattus norvegicus [8] = assay: Rise in the blood glucose level at 100 mg/kg oral dose in fasted nondiabetic rats; outline: as §3
Rattus norvegicus [9] = assay: Percent inhibition of glucose rise, following 200 mg/kg oral dose in fasted nondiabetic rats; outline: as §2
Rattus norvegicus [10] = assay: Percent inhibition of glucose rise, following 150 mg/kg oral dose in fasted nondiabetic rats; outline: as §2
Rattus norvegicus [11] = assay: Rise in the blood glucose level after 0 min following 150 mg/kg oral dose in fasted nondiabetic rats; outline: as §1
Rattus norvegicus [12] = assay: Rise in the blood glucose level after 30 min following 150 mg/kg oral dose in fasted nondiabetic rats; outline: as §1
Rattus norvegicus [13] = assay: Rise in the blood glucose level at 50 mg/kg oral dose in fasted nondiabetic rats; outline: as §3
Rattus norvegicus [14] = assay: Percent inhibition of glucose rise, following 300 mg/kg oral dose in fasted nondiabetic rats; outline: as §2
Rattus norvegicus [15] = assay: Rise in the blood glucose level at 150 mg/kg oral dose in fasted nondiabetic rats; outline: as §3
Rattus norvegicus [16] = assay: Rise in the blood glucose level after 0 min following 50 mg/kg oral dose in fasted nondiabetic rats; outline: as §1
Rattus norvegicus [17] = assay: Rise in the blood glucose level at 300 mg/kg oral dose in fasted nondiabetic rats; outline: as §3
Rattus norvegicus [18] = assay: Rise in the blood glucose level after 0 min following 300 mg/kg oral dose in fasted nondiabetic rats; outline: as §1
Rattus norvegicus [19] = assay: Percent inhibition of glucose rise, following 50 mg/kg oral dose in fasted nondiabetic rats; outline: as §2
Rattus norvegicus [20] = assay: Rise in the blood glucose level after 30 min following 50 mg/kg oral dose in fasted nondiabetic rats; outline: as §1
Rattus norvegicus [21] = assay: Rise in the blood glucose level after 30 min following 10 mg/kg oral dose in fasted nondiabetic rats; outline: as §1
Rattus norvegicus [22] = assay: Rise in the blood glucose level after 30 min following 300 mg/kg oral dose in fasted nondiabetic rats; outline: as §1
Rattus norvegicus [23] = assay: Rise in the blood glucose level after 0 min following 10 mg/kg oral dose in fasted nondiabetic rats; outline: as §1
Rattus norvegicus [24] = assay: Rise in the blood glucose level at 10 mg/kg oral dose in fasted nondiabetic rats; outline: as §3
Rattus norvegicus [25] = assay: Percent inhibition of glucose rise, following 10 mg/kg oral dose in fasted nondiabetic rats; outline: as §2

Q: Which results are given for N=C(N)/N=C(\N)NCC1OC(O)[C@H](O)C(O)C1O (some centres undefined)?
A: Glucose rise (Rattus norvegicus [1]): 145 mg/dL; inhibition in vivo at 100 mg/kg (Rattus norvegicus [2]): -14%; Glucose rise (Rattus norvegicus [3]): 77 mg/dL; Glucose rise (Rattus norvegicus [4]): 68 mg/dL

Q: COC1OC(C/N=C(/N)N=C(N)N)[C@@H](OCc2ccccc2)C(OCc2ccccc2)[C@H]1OCc1ccccc1 (some centres undefined) was tested. Which Glucose rise (Rattus norvegicus [1]) did it give?
A: 123 mg/dL

Q: What about the inhibition in vivo at 100 mg/kg (Rattus norvegicus [2]) of the same compound?
A: 47%

Q: And the Glucose rise (Rattus norvegicus [3])?
A: 41 mg/dL

Q: And the Glucose rise (Rattus norvegicus [4])?
A: 82 mg/dL

Q: Which results are given for CC1(C)O[C@@H]2CO[C@@]3(C/N=C(/N)N=C(N)N)OC(C)(C)OC3[C@@H]2O1 (some centres undefined)?
A: Glucose rise (Rattus norvegicus [1]): 152 mg/dL; inhibition in vivo at 100 mg/kg (Rattus norvegicus [2]): -29%; Glucose rise (Rattus norvegicus [3]): 85 mg/dL; Glucose rise (Rattus norvegicus [4]): 67 mg/dL

Q: How did the Glucose rise (Rattus norvegicus [1]) turn out when N=C(N)/N=C(\NCCc1ccccc1)NC1OC(CO)[C@@H](O)C(O)[C@H]1O (some centres undefined) was run?
A: 137 mg/dL

Q: And the inhibition in vivo at 100 mg/kg (Rattus norvegicus [2])?
A: 9%

Q: And the Glucose rise (Rattus norvegicus [3])?
A: 63 mg/dL

Q: And the Glucose rise (Rattus norvegicus [4])?
A: 74 mg/dL

Q: Which results are given for CO[C@H]1OC(CNC(=N)NC(=N)N)[C@@H](O)C(O)[C@H]1O (some centres undefined)?
A: Glucose rise (Rattus norvegicus [1]): 133 mg/dL; inhibition in vivo at 100 mg/kg (Rattus norvegicus [2]): 12%; Glucose rise (Rattus norvegicus [3]): 61 mg/dL; Glucose rise (Rattus norvegicus [4]): 72 mg/dL

Q: Which results are given for N=C(N)/N=C(\N)NCCC1OC(CO)[C@@H](O)C1O (some centres undefined)?
A: Glucose rise (Rattus norvegicus [1]): 127 mg/dL; inhibition in vivo at 100 mg/kg (Rattus norvegicus [2]): 26%; Glucose rise (Rattus norvegicus [3]): 53 mg/dL; Glucose rise (Rattus norvegicus [4]): 74 mg/dL

Q: With N=C(N)/N=C(\S)NC1OC(CO)[C@@H](O)C(O)[C@H]1O (some centres undefined) as the compound, how does the Glucose rise (Rattus norvegicus [1]) read?
A: 139 mg/dL

Q: And the inhibition in vivo at 100 mg/kg (Rattus norvegicus [2])?
A: 9%

Q: And the Glucose rise (Rattus norvegicus [3])?
A: 63 mg/dL

Q: What about the Glucose rise (Rattus norvegicus [4]) of the same compound?
A: 76 mg/dL

Q: What does the source list for CC1(C)OC2C(C/N=C(\N)N=C(N)N)O[C@@H]3OC(C)(C)O[C@@H]3C2O1 (some centres undefined)?
A: Glucose rise (Rattus norvegicus [1]): 141 mg/dL; inhibition in vivo at 100 mg/kg (Rattus norvegicus [2]): -12%; Glucose rise (Rattus norvegicus [3]): 74 mg/dL; Glucose rise (Rattus norvegicus [4]): 67 mg/dL

Q: CC1(C)O[C@H]2OC3C(OC(C)(C)O[C@@H]3C/N=C(\N)N=C(N)N)[C@H]2O1 (some centres undefined) was tested. Which Glucose rise (Rattus norvegicus [1]) did it give?
A: 118 mg/dL

Q: And the Glucose rise (Rattus norvegicus [5])?
A: 121 mg/dL

Q: What about the Glucose rise (Rattus norvegicus [6]) of the same compound?
A: 43 mg/dL

Q: What about the Glucose rise (Rattus norvegicus [7]) of the same compound?
A: 78 mg/dL

Q: And the Glucose rise (Rattus norvegicus [8])?
A: 40 mg/dL

Q: What about the inhibition in vivo at 200 mg/kg (Rattus norvegicus [9]) of the same compound?
A: 45%

Q: And the inhibition in vivo at 100 mg/kg (Rattus norvegicus [2])?
A: 48%

Q: And the Glucose rise (Rattus norvegicus [4])?
A: 78 mg/dL

Q: Which Glucose rise (Rattus norvegicus [1]) does the source give for CN(C)C(=N)NC(=N)N [METFORMIN] here?
A: 113 mg/dL

Q: And the inhibition in vivo at 100 mg/kg (Rattus norvegicus [2])?
A: 41%

Q: And the Glucose rise (Rattus norvegicus [3])?
A: 45 mg/dL

Q: What about the Glucose rise (Rattus norvegicus [4]) of the same compound?
A: 68 mg/dL

Q: Which results are given for N=C(N)NC(=N)NCCc1ccccc1 [PHENFORMIN]?
A: inhibition in vivo at 150 mg/kg (Rattus norvegicus [10]): 71%; Glucose rise (Rattus norvegicus [11]): 58 mg/dL; Glucose rise (Rattus norvegicus [12]): 84 mg/dL; Glucose rise (Rattus norvegicus [13]): 35 mg/dL; inhibition in vivo at 300 mg/kg (Rattus norvegicus [14]): 81%; Glucose rise (Rattus norvegicus [1]): 101 mg/dL; Glucose rise (Rattus norvegicus [15]): 26 mg/dL; Glucose rise (Rattus norvegicus [16]): 63 mg/dL; Glucose rise (Rattus norvegicus [17]): 21 mg/dL; Glucose rise (Rattus norvegicus [18]): 70 mg/dL; Glucose rise (Rattus norvegicus [8]): 31 mg/dL; inhibition in vivo at 50 mg/kg (Rattus norvegicus [19]): 57%; Glucose rise (Rattus norvegicus [20]): 98 mg/dL; Glucose rise (Rattus norvegicus [21]): 129 mg/dL; Glucose rise (Rattus norvegicus [22]): 21 mg/dL; Glucose rise (Rattus norvegicus [23]): 61 mg/dL; inhibition in vivo at 100 mg/kg (Rattus norvegicus [2]): 64%; Glucose rise (Rattus norvegicus [4]): 70 mg/dL; Glucose rise (Rattus norvegicus [24]): 68 mg/dL; inhibition in vivo at 10 mg/kg (Rattus norvegicus [25]): 0%
